Active and inactive are the calls of the source. The rule behind the calls is not given here.

Here are results for one compound from ChEMBL document CHEMBL1240369, “Antiviral efficacy of the novel compound BIT225 against HIV-1 release from human macrophages” (Antimicrob Agents Chemother, 2010).

Data set [1] relates to Human immunodeficiency virus 1. Nature of the data set: Inhibition of HIV1 Vpu ion channel activity. An outline of the steps: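 Planar lipid bilayer of POPE:POPC (50:50) in n-decane, with 50 mM KCl in 10 mM MES […] in both chambers. Synthetic Vpu peptide (150 ng) was added to cis and trans sides with stirring. K+ current appeared at −100 mV and was recorded at −40 mV, filtered at 1 kHz. Mean currents were taken over 10–30 s before and after compound (40 μM).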

The nature of data set [2]: Cytotoxicity against human MDM cells assessed as cell viability at 0 to 10 uM by MTT assay. As to conditions: read-out: Activity. The class given is cell-based. An outline of the steps: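 Infected day 14 MDM were exposed to compound, up to 10 μM in parallel antiviral assays or extended to 1,000 μM for TC50. On day 7, half the medium was removed and 100 μg MTT added per well for 5 h at 37°C. Formazan was dissolved in acidified isopropanol with 10% Triton X-100 and A560 read. Viability was expressed vs DMSO controls; TC50 by nonlinear regression (n = 3).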

Data set [3] can be described thus: Inhibition of Vpu ion channel in HIV1 92TH001 in human MDM assessed as inhibition of vrius release. On the set-up: species or system Human immunodeficiency virus 1.
The nature of data set [4]: Inhibition of Vpu ion channel in HIV1 1064.52 in human MDM assessed as inhibition of vrius release. Further details: species or system Human immunodeficiency virus 1.
Data set [5] in a line: Inhibition of Vpu ion channel in HIV1 MDR3761 in human MDM assessed as inhibition of vrius release. Further details: species or system Human immunodeficiency virus 1.
A short description of data set [6]: Selectivity index, ratio of TC50 for human MDM cells to EC50 for HIV1 Ba-L infected in human MDM cells. The format is toxicity, cell-based. As to conditions: read-out: Selectivity Index. In short, it runs like this:
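Day-14 adherence-derived MDM from seronegative donors were infected with HIV-1Ba-L for 3 h, PBS-washed thrice, and cultured in DMEM10+ with compound (10 to 0 μM; DMSO vehicle). EC50 came from nonlinear regression of day-7 supernatant RT activity as % virus control (n = 6, triplicates). TC50 came from day-7 MTT (A560, % DMSO control), range extended to 1,000 μM (n = 3). SI = TC50/EC50.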

Data set [7] is described as follows: Selectivity index, ratio of TC50 for human MDM cells to EC50 for HIV1 5705.72 infected in human MDM cells. The format is toxicity, cell-based. As to conditions: read-out: Selectivity Index.
Data set [8] is described as follows: Selectivity index, ratio of TC50 for human MDM cells to EC50 for HIV1 1064.52 infected in human MDM cells. The conditions noted are these: read-out: Selectivity Index. The format is toxicity, cell-based.
Data set [9] has as its system MDM. The data set can be described thus: Inhibition of Vpu ion channel in 0.01 MOI HIV1 Ba-L infected in 14 days differentiated human MDM cells assessed as number of gag copy. The format is cell-based. The conditions noted are these: Human immunodeficiency virus 1. An outline of the steps: (§1)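 MDM differentiated for 7, 10 or 14 days were infected with HIV-1 Ba-L across a range of MOIs, washed three times with PBS and cultured 7 days with 10 μM compound or equal-volume DMSO. On day 7 postinfection, supernatant RT activity was measured (and infectivity on TZM-bl cells). Cell lysates went to real-time PCR for LTR-gag DNA, normalised to albumin copies.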

The test system of data set [10] is MDM. The data set can be described thus: Inhibition of Vpu ion channel in 0.001 to 0.01 MOI HIV1 Ba-L infected in 10 days differentiated human MDM cells assessed as viral inhibition by RT assay. The class given is cell-based. As to conditions: Human immunodeficiency virus 1. In short, it runs like this:
as §1

The subject of data set [11] is MDM. The data set can be described thus: Inhibition of Vpu ion channel in 0.05 MOI HIV1 Ba-L chronically infected in 14 days differentiated human MDM cells assessed as viral inhibition measured after treatment at 11 th day postinfection. The class given is cell-based. The conditions noted are these: Human immunodeficiency virus 1.
Data set [12] has as its system MDM. Nature of the data set: Inhibition of Vpu ion channel in 0.05 MOI HIV1 Ba-L chronically infected in 7 days differentiated human MDM cells assessed as reverse transcriptase activity after 21 days. The format is cell-based. The conditions noted are these: Human immunodeficiency virus 1. An outline of the steps: (§2)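 Chronic infection model: MDM were incubated with HIV-1 Ba-L for 3 h and left 7 days unwashed, then washed three times and given a single 10 μM dose (DMSO control). Supernatants were sampled routinely for RT activity. In the washout arm, compound was removed and cells kept drug-free for an additional 20 days.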

Data set [13] relates to MDM. Nature of the data set: Inhibition of Vpu ion channel in 0.05 MOI HIV1 Ba-L chronically infected in 7-14 days differentiated human MDM cells assessed as viral inhibition at 10 uM after 7 days post treatment. The class given is cell-based. As to conditions: Human immunodeficiency virus 1. In short, it runs like this: as §2
Data set [14] has as its system Human immunodeficiency virus 2. Nature of the data set: Antiviral activity against 0.05 MOI HIV2 chronically infected in 7-14 days differentiated human MDM cells assessed as viral inhibition measured after 7 days. The format is functional, organism-based. An outline of the steps:
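Day 14 MDM from 3 seronegative donors were infected with HIV-2, or with HIV-1 Ba-L as a positive control, at MOI 0.05 for 7 days. Cells were then washed free of extracellular virus and cultured ± 10 μM compound for a further 7 days. Day 28 supernatants were assayed for RT activity by chemiluminescent ELISA, with recombinant RT as the standard.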

Data set [15] concerns Human immunodeficiency virus 2. Nature of the data set: Antiviral activity against 0.05 MOI HIV2 cytopathic strain chronically infected in 7-14 days differentiated human MDM cells assessed as viral inhibition measured after 7 days. The class given is functional. An outline of the steps: (§3)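 Day 14 MDM from three seronegative donors were infected at MOI 0.05 for 7 days, then washed free of extracellular virus. Cultures then ran a further 7 days with or without 10 μM BIT225, from day 21. Day 28 supernatants were assayed by RT activity ELISA. Percent inhibition was taken versus untreated controls, as mean of three donors.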

Data set [16] relates to Human immunodeficiency virus 2. The data set can be described thus: Antiviral activity against 0.05 MOI HIV2 noncytopathic strain chronically infected in 7-14 days differentiated human MDM cells assessed as viral inhibition measured after 7 days. The format is functional. An outline of the steps: as §3
Data set [17] has as its system Human immunodeficiency virus 1. The data set can be described thus: Antiviral activity against HIV1 Ba-L in human MDM assessed as inhibition integration of virus to host cell genome at 0.3125 to 10 uM. The class given is functional, organism-based.
Data set [18] deals with Human immunodeficiency virus 1. Nature of the data set: Antiviral activity against HIV1 Ba-L in human MDM assessed as inhibition integration of virus to host cell genome at 10 nM. The class given is functional, organism-based.
The test system of data set [19] is Human immunodeficiency virus 1. The data set can be described thus: Antiviral activity against HIV1 Ba-L in human MDM assessed as inhibition integration of virus to host cell genome at 10 nM by RT assay. The format is functional. As to conditions: Human immunodeficiency virus 1, Ba-L.
For data set [20], the target named is Protease (Human immunodeficiency virus 1) (UniProt Q9YQ12). Nature of the data set: Inhibition of HIV1 protease assessed as substrate cleavage at 100 uM by cell free assay. An outline of the steps:
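Cell-free fluorometric protease assay: compound (1–100 μM) was premixed with 2 μM quenched HIV-1 protease substrate 1. Background fluorescence (ex 340/em 490 nm) was read every 5 s for 5 min. HIV-1 protease was then added at 1.5% and cleavage followed for a further 5 min. LPV and EFV served as controls.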

Data set [21] has as its system Human immunodeficiency virus 1. The data set can be described thus: Antiviral activity against HIV1 Ba-L in 14 days differentiated human MDM assessed as decrease in intracellular viral protein at 10 uM after 7 days by Western blot analysis. The format is functional, organism-based. In short, it runs like this:
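Day 14 MDM were chronically infected with HIV-1 Ba-L, then given 10 μM compound or DMSO and harvested on day 28. Lysates with equal total protein (checked by β-actin) were run on a 10% polyacrylamide gel and blotted to nitrocellulose. Blots were probed with HIV-1-seropositive human serum, then HRP anti-human IgG.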

For data set [22], the system named is PBMC. Nature of the data set: Inhibition of Vpu ion channel in 0.05 MOI HIV1 NL4-3 infected in human PBMC cells assessed as viral inhibition measured at 10 uM after 7 days by […]. As to conditions: Human immunodeficiency virus 1.

Chain of Protease (Human immunodeficiency virus 1) (Q9YQ12 as listed by the source): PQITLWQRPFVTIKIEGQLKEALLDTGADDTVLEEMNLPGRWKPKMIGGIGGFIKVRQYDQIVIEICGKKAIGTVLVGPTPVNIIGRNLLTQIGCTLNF

With `Cn1cc(-c2cccc3cc(C(=O)NC(=N)N)ccc23)cn1`, the Activity in [1] is 40 µM; in [9], 98; in [12] it was < 2 U/ml. For the same compound, the viability at up to 10 µM in [2] is > 96%. Further, the EC50 in data set [3] worked out at 1500 nM; in data set [4], 2700 nM; in data set [5], 5100 nM. The selectivity ratio in data set [6] was determined as 126; in data set [7], 39.3; in data set [8], 61.9. For the same compound, the figures for the inhibition in [10], in data set [11] and in data set [22] were 82%, 86.3% and 56.8%, respectively. For the same compound, the result in data set [13] and in [18] was Active. The outcome in [14], in [17], in [20] and in data set [21] was inactive. The “inhibition (INH)” value in data set [15] worked out at 6.1%; in data set [16], 13.4%. Moreover, in data set [19], the inhibition at 0.01 µM was 99%.
